Numbering of substitutions follows the chain as printed. Calls of active or inactive are those of the source. The calls are words filed in the database; no cut-off is given here. Peptide text beside a SMILES is read from it. * marks the point of attachment. Cbz = O=C(OCc1ccccc1)*
Tests used:
Calu-6 [1] = assay: (§1) Inhibition of human His-tagged Frataxin/GST-tagged mono ubiquitin interaction expressed in human Calu6 cells after 3 days by GST pull down-based Western blot analysis; assay type: cell-based
How it was run: (§2)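 Calu-6 cells transfected with His-frataxin or His-K147R. From 24 h post-transfection, cells received 10 µM MG132 for 18 h, or compound for 3 days with MG132 added for the last 18 h. Lysate (500 µg) pulled down with 5 µg GST-monoUb or GST on GSH-sepharose, 4 h at 4 °C, pH 7.5 buffer. Eluates blotted with anti-His and quantified by densitometry as % of control. IC50 obtained by four-parameter logistic fit; at least three independent experiments.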

[2] = as §1; assay type: cell-based; conditions: calu-6; how it was run: as §2
[3] = molecular target: T1, Frataxin, mitochondrial (Homo sapiens) (UniProt Q16595); assay: Binding affinity to recombinant His-tagged frataxin (unknown origin) at 1 uM at 25 degC by UF-LC/MS analysis relative to control
T1 sequence (whole entry): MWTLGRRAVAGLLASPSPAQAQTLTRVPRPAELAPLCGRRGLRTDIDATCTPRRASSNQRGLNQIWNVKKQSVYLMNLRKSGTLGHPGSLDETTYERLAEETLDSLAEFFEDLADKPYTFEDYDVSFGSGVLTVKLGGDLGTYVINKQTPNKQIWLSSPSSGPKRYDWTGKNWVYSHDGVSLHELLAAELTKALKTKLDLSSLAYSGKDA
How it was run: (§3)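 His-frataxin recombinant protein (E. coli-expressed, Ni-NTA purified), 1 µM, incubated with ligand at 1 µM in 100 mM Tris-HCl pH 7.5, 50 mM KCl, 5 mM MgCl2, DMSO ≤2%, for 60 min at 25 or 37 °C. Unbound ligand removed by ultrafiltration and washing. Bound ligand dissociated in methanol and quantified by LC/MS (ESI positive). Ratio of peak area with active vs heat-denatured (90 °C, 1 h) protein. Duplicate assays, each analyzed twice.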

Calu-6 [4] = assay: Inhibition of human His-tagged Frataxin/Ubiquitin interaction expressed in human Calu6 cells assessed as increase in mature frataxin (81-210) level at 50 uM after 3 days by Western blotting analysis; assay type: cell-based
How it was run: (§4)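 Calu-6 cells (DMEM with glutamax, 10% FBS) transiently transfected with His-frataxin. From 24 h post-transfection, treated with 10 µM proteasome inhibitor for 18 h or 50 µM compound for 3 days. Extracts (50 µg) resolved on 15% SDS gels and immunoblotted with anti-frataxin using ECL detection. Band levels quantified by PhosphorImager and normalized to tubulin. Three independent experiments.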

[5] = molecular target: T1, Frataxin, mitochondrial (Homo sapiens); assay: Binding affinity to recombinant His-tagged frataxin (unknown origin) at 1 uM at 37 degC by UF-LC/MS analysis relative to control; how it was run: as §3
Calu-6 [6] = assay: Inhibition of His-tagged Frataxin (unknown origin)/Ubiquitin interaction expressed in human Calu6 cells assessed as increase in frataxin (1-210) precursor level at 10 uM after 18 hrs by Western blotting analysis; assay type: cell-based; how it was run: as §4
Calu-6 [7] = assay: Inhibition of His6-tagged Frataxin (unknown origin)/HA-tagged Ubiquitin interaction expressed in human Calu6 cells assessed as accumulation of frataxin at 10 uM after 18 hrs by immunoprecipitation assay; assay type: cell-based
How it was run: (§5)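 Calu-6 cells cotransfected with His-frataxin and HA-Ub, then treated with 10 µM MG132 for 18 h starting 24 h after transfection. Frataxin immunoprecipitated from 1.5 mg extract using anti-frataxin on protein A/G beads (4 °C, 12 h). Precipitates run on 12% SDS-PAGE and blotted with anti-Ub. Three independent experiments.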

[8] = test system: T2, Frataxin, mitochondrial (Homo sapiens), Q16595 [K147R]; assay: Inhibition of recombinant GST-tagged mono ubiquitin/His-tagged Frataxin K147R mutant (unknown origin) interaction expressed in human Calu6 cells assessed as presence of frataxin signal at 10 uM after 18 hrs by GST pull down-based Western blotting analysis; assay type: cell-based; conditions: Calu-6; how it was run: as §2
T2 sequence (whole entry): T1 sequence (whole entry) with K147R

Calu-6 [9] = assay: Inhibition of recombinant His-tagged Frataxin (unknown origin)/GST-tagged mono ubiquitin interaction expressed in human Calu6 cells assessed as presence of frataxin signal at 10 uM after 18 hrs by GST pull down-based Western blotting analysis; assay type: cell-based; how it was run: as §2
Calu-6 [10] = assay: Inhibition of His-tagged Frataxin (unknown origin)/HA-tagged Ubiquitin interaction expressed in human Calu6 cells assessed as accumulation of monoUB-tagged frataxin (1-210) precursor at 10 uM after 18 hrs by immunoprecipitation assay; assay type: cell-based; how it was run: as §5
Calu-6 [11] = assay: Cytotoxicity against human Calu6 cells assessed as cell viability up to 100 uM; assay type: cell-based

Compound | inhibition (Calu-6 [1]) | IC50 [2] [µM] | also measured
COc1ccc(C(c2cc3c(cc2O)OCO3)N2CCOCC2)c(OC)c1 (stereo not drawn) | Dose-dependent effect | 44 | 
Oc1cc2c(cc1C(c1ccc(Cl)cc1)N1CCOCC1)OCO2 (stereo not drawn) | Dose-dependent effect | 68 | 
COc1cccc(C(c2cc3c(cc2O)OCO3)N2CCOCC2)c1O (stereo not drawn) | Dose-dependent effect | 29 | 
COc1cccc(C(c2cc3c(cc2O)OCO3)N2CCOCC2)c1OC (single isomer, unassigned; (+)) [listing 1 of 2 here] | Dose-dependent effect |  | fold change (FC) [3]: 3.7; inhibition (Calu-6 [4]): Active; fold change (FC) [5]: 3.32
CC(C)C[C@H](NC(=O)[C@H](Cc1ccccc1)NC(=O)c1cnccn1)B(O)O |  |  | inhibition (Calu-6 [6]): Active
COc1ccc(C(c2cc3c(cc2O)OCO3)N2CCCC2)cc1 (stereo not drawn) | Dose-dependent effect | 97 | 
Oc1cc2c(cc1C(c1ccc3c(c1)OCO3)N1CCOCC1)OCO2 (stereo not drawn) | Dose-dependent effect | 70 | 
COc1ccc(C(c2cc3c(cc2O)OCO3)N2CCOCC2)cc1OC (stereo not drawn) | Dose-dependent effect | 20 | 
COc1cccc(C(c2cc3c(cc2O)OCO3)N2CCOCC2)c1OC (single isomer, unassigned; (-)) |  |  | inhibition (Calu-6 [4]): inactive
COc1cc(OC)c(C(c2cc3c(cc2O)OCO3)N2CCOCC2)c(OC)c1 (stereo not drawn) | Dose-dependent effect | 53 | 
COc1ccc(C(c2cc3c(cc2O)OCO3)N2CCCCC2)cc1 (stereo not drawn) | Dose-dependent effect | 82 | 
Oc1cc2c(cc1C(c1ccc(F)cc1)N1CCOCC1)OCO2 (stereo not drawn) | Dose-dependent effect | 67 | 
COc1cccc(C(c2cc3c(cc2O)OCO3)N2CCOCC2)c1OC (racemic) |  |  | inhibition (Calu-6 [4]): Active
Oc1ccccc1C(c1cc2c(cc1O)OCO2)N1CCOCC1 (stereo not drawn) | Dose-dependent effect | 80 | 
CC(C)C[C@@H](C=O)NC(=O)[C@H](CC(C)C)NC(=O)[C@H](CC(C)C)NC(=O)OCc1ccccc1 (Cbz-Leu-Leu-Leu-aldehyde) |  |  | inhibition (Calu-6 [7]): Active; inhibition [8]: inactive; inhibition (Calu-6 [9]): Active; inhibition (Calu-6 [10]): Active; inhibition (Calu-6 [6]): Active
CN(C)c1ccc(C(c2cc3c(cc2O)OCO3)N2CCOCC2)cc1 (stereo not drawn) | Dose-dependent effect | 81 | 
COc1ccc(C(c2cc3c(cc2O)OCO3)N2CCOCC2)cc1 (stereo not drawn) | Dose-dependent effect | 65 | 
COc1cccc(C(c2cc3c(cc2O)OCO3)N2CCOCC2)c1OC (single isomer, unassigned; (+)) [listing 2 of 2 here] |  | 45 | Activity (Calu-6 [11]): Non-toxic

From ChEMBL document CHEMBL2321739, “Discovery of a novel small molecule inhibitor targeting the frataxin/ubiquitin interaction via structure-based virtual screening and bioassays” (J Med Chem, 2013)
